Screening data: PubChem BioAssay, several laboratories
In the library only some 3.9% were active in any assay of this set; here they are far more common.
697 NFkB inh = lowers PMA/ionomycin-induced NF-kB signal in 697 B cells; AID 435022; inhibition, % at 4 µM; 330,000 tested, 0.33% active; 697 B-cell NF-kB luciferase reporter, 16 h; in the data active = inhibition above about 35%
CHOP UPR activ = activators of apoptotic arm of unfolded protein response (CHOP); activation, % at 10 µM; AID 449763; 330,000 tested, 0.34% active; CHO-CHOP luciferase reporter, UPR activation, luminescence; percent of tunicamycin response over DMSO baseline;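 active = at 10 µM dose, activation of 40% or more, normalized to positive control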;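 note: 100% = tunicamycin at 10 µg/mL and 0% = DMSO alone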
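System: CHO-CHOP luciferase reporter cell line | Buffer or medium: F12 medium containing 10% fetal bovine serum | Doses: One dose, 10 µM in 0.5% DMSO | Times: 6 h compound exposure at 37 °C after overnight seeding | Signal: Luciferase luminescence | Read-out: % activation vs tunicamycin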
Jurkat NFkB inh = lowers PMA/ionomycin-induced NF-kB signal in Jurkat cells; PMA/ionomycin-induced NF-kB luciferase reporter, luminescence; 330,000 tested, 0.53% active; inhibition, % at 4 µM; in the data active = inhibition above about 50%
Gli-Sufu antag = Gli-Sufu pathway antagonism | AID 588413 | Sufu-KO-LIGHT fibroblasts, Gli luciferase reporter luminescence | inhibition, % at 5 µM | 340,000 tested, 0.74% active;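 active = inhibition above about 55%, limit read from the data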;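 note: 0% = DMSO-treated cells and 100% = wells with medium but no cells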
CHOP inhibitor = CHOP inhibition in unfolded protein response | CHO-K1 CHOP-promoter luciferase, tunicamycin-induced, 15-18 h | inhibition, % at 10 µM | 220,000 tested, 3.8% active | AID 2732;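 active = compounds that reduced the stress-induced luciferase reporter signal by more than about 70% of percent inhibition, limit read from the data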;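 note: 0% = tunicamycin plus vehicle and 100% = wells without tunicamycin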
XBP1 UPR activ = activators of adaptive arm of unfolded protein response (XBP1); activation, % at 20 µM; AID 463104; CHO-XBP1 luciferase reporter, IRE1-XBP1 UPR activation, luminescence; percent of tunicamycin response, DMSO as zero; 330,000 tested, 0.33% active;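 active = versus positive control, 20 µM dose yields 30% or more activation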;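 note: 100% = tunicamycin at 10 µg/mL and 0% = DMSO only wells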
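Material: IRE1-XBP1 luciferase reporter CHO line / Quantity: one thousand reporter cells per well / Buffer or medium: F12 with 10% serum / Compound: 20 µM single concentration, DMSO 1% / Times: 6 h treatment, 37 °C / Detection: Steady-Glo luciferase glow luminescence, 10 min after reagent addition / Benchmarks: tunicamycin high, DMSO low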
CHOP confirm = confirmation of CHOP induction inhibitors | shares compounds with CHOP inhibitor | inhibition, % at 10 µM | 2,100 tested, 45% active | CHO-CHOP promoter luciferase reporter, tunicamycin-induced, luminescence;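 active = mean of three repeat readings of reporter signal inhibition above a set limit, cut at about 70% in these data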;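 note: 0% = tunicamycin plus vehicle and 100% = wells lacking tunicamycin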
Starred values were filed as active, the others as inactive.

Screening CC(C)(C)C(=O)c1no[n+]([O-])c1/C(=N/O)C(C)(C)C returned 697 NFkB inh 13.3, CHOP UPR activ 0.1, Jurkat NFkB inh -6.5, Gli-Sufu antag 15.0, CHOP inhibitor 107.7*, XBP1 UPR activ 2.0 and CHOP confirm 78.1*.
Screening CCOC(=O)C1CCCN(S(=O)(=O)c2ccc(NC(C)=O)cc2)C1 (configuration not stated) returned 697 NFkB inh -3.0, CHOP UPR activ -0.6, Jurkat NFkB inh 23.7, Gli-Sufu antag 9.8, CHOP inhibitor 9.6 and XBP1 UPR activ 0.9.
For COc1ccc(N2CCN(C(=O)CNC(=O)Cn3cnc4sc(C)c(C)c4c3=O)CC2)cc1 the results were 697 NFkB inh -13.0, CHOP UPR activ -0.1, Jurkat NFkB inh 5.3, Gli-Sufu antag 3.3 and XBP1 UPR activ -3.2.
`Cc1ccc(-c2cn3cccnc3n2)cc1NC(=O)c1ccc(Br)o1` gave 697 NFkB inh 2.2, CHOP UPR activ 0.2, Jurkat NFkB inh -0.7, Gli-Sufu antag 0.2, CHOP inhibitor 55.2 and XBP1 UPR activ -1.6.
For Cc1ccc(C(=O)Nc2nc3ccccc3c(=O)s2)cc1 the results were 697 NFkB inh -83.3, CHOP UPR activ 0.1, Jurkat NFkB inh -51.7, Gli-Sufu antag -48.9, CHOP inhibitor 102.4*, XBP1 UPR activ -4.7 and CHOP confirm 10.7.
For Cc1ccc(NC(=S)NCc2ccccn2)cc1 the results were 697 NFkB inh 1.7, CHOP UPR activ 0.1, Jurkat NFkB inh -13.2, Gli-Sufu antag -0.5, CHOP inhibitor 12.3 and XBP1 UPR activ 1.8.
Screening COc1ccccc1Nc1nc(NCC(C)C)nc(N)c1[N+](=O)[O-] returned 697 NFkB inh -13.4, CHOP UPR activ 3.2, Jurkat NFkB inh 20.2, Gli-Sufu antag -5.6, CHOP inhibitor 100.6*, XBP1 UPR activ 13.6 and CHOP confirm 37.3.
C(=N\Nc1ncnc2sc3c(c12)CCC3)/c1cccs1 was read as 697 NFkB inh -28.5, CHOP UPR activ -0.5, Jurkat NFkB inh 16.4, CHOP inhibitor 101.9*, XBP1 UPR activ 6.0 and CHOP confirm 72.9*.
`CN(CC1CCN(CCc2cccc(C(F)(F)F)c2)CC1)C(=O)c1ccc(F)cc1` gave 697 NFkB inh 1.1, CHOP UPR activ 2.6, Jurkat NFkB inh 18.9, Gli-Sufu antag 37.4 and XBP1 UPR activ 3.6.
O/N=C(\c1ccc(Cl)cc1Cl)c1ncc(C(F)(F)F)cc1Cl was read as 697 NFkB inh -3.1, CHOP UPR activ -3.3, Jurkat NFkB inh 19.0, Gli-Sufu antag 22.0, CHOP inhibitor 106.9*, XBP1 UPR activ -0.7 and CHOP confirm 111.3*.
For C/C(=N\NC(=O)c1ccn(C)n1)c1ccc(NC(=O)C2CCCC2)cc1 the results were 697 NFkB inh -9.8, CHOP UPR activ 0.7, Jurkat NFkB inh 2.9, Gli-Sufu antag 1.5, CHOP inhibitor 39.4 and XBP1 UPR activ -2.5.
For Cc1ccccc1OCC(O)COc1ccccc1C the results were Gli-Sufu antag -8.0.
Screening Cc1nn(Cc2ccc(Cl)cc2Cl)c(C)c1NC(=O)Cn1nc([N+](=O)[O-])c(Cl)c1C returned 697 NFkB inh 3.5, CHOP UPR activ 0.8, Jurkat NFkB inh 5.4, Gli-Sufu antag 4.9, CHOP inhibitor 100.1*, XBP1 UPR activ 10.6 and CHOP confirm 32.6.
Screening Oc1ccc(C[C@@H]2CNCCN2CCc2cccc(F)c2)cc1 returned 697 NFkB inh 26.8, CHOP UPR activ -2.7, Jurkat NFkB inh 19.6, Gli-Sufu antag 3.2 and XBP1 UPR activ -0.6.
`CC(C)Cc1nnc(NC(=O)c2ccc3c(c2)NC(=O)C(C)S3)s1` (configuration not stated) gave 697 NFkB inh 13.6, CHOP UPR activ 1.5, Jurkat NFkB inh 3.5, Gli-Sufu antag -5.2 and XBP1 UPR activ -0.8.
Screening CCCCCn1c(CN2CCN(C)CC2)nc2c1c(=O)n(C)c(=O)n2C returned 697 NFkB inh 10.3, CHOP UPR activ -0.7, Jurkat NFkB inh 7.0, Gli-Sufu antag 15.0, CHOP inhibitor 17.6 and XBP1 UPR activ 1.9.
`O=C1c2ccccc2C(=O)C12OC2c1ccc(Cl)cc1` (configuration not stated) gave 697 NFkB inh -5.9, CHOP UPR activ 103.1*, Jurkat NFkB inh 12.1, CHOP inhibitor 109.0*, XBP1 UPR activ -4.5 and CHOP confirm -21.2.
CN(Cc1cnn(Cc2ccccc2)c1)C(=O)c1cccc(S(=O)(=O)N2CCOCC2)c1 was read as 697 NFkB inh -7.9, CHOP UPR activ -1.2, Jurkat NFkB inh 21.3, Gli-Sufu antag 0.3 and XBP1 UPR activ -0.4.
For Cc1ccc(/C=N/NC(=O)CSCc2ccc(Cl)cc2)cc1 the results were 697 NFkB inh 10.1, CHOP UPR activ -0.1, Jurkat NFkB inh 0.5, Gli-Sufu antag 0.8, CHOP inhibitor 110.5*, XBP1 UPR activ 1.9 and CHOP confirm 88.9*.
For Nc1ccc(SC(F)(F)F)cc1C(=O)c1ccccc1 the results were 697 NFkB inh 4.0, CHOP UPR activ 1.0, Jurkat NFkB inh 1.9, Gli-Sufu antag -6.3, CHOP inhibitor 103.5*, XBP1 UPR activ 2.7 and CHOP confirm 110.9*.
Screening Clc1ccc(Cn2cc(/C=N/n3cnnc3)c3ccccc32)c(Cl)c1 returned 697 NFkB inh -1.6, CHOP UPR activ -0.3, Jurkat NFkB inh 2.9, Gli-Sufu antag 1.7, CHOP inhibitor 108.0*, XBP1 UPR activ 1.3 and CHOP confirm 48.8.
Screening COc1ccc2nc(Nc3nc(CSc4nc5ccccc5[nH]4)cc(=O)[nH]3)nc(C)c2c1 returned 697 NFkB inh 17.6, CHOP UPR activ -1.1, Jurkat NFkB inh 49.3, Gli-Sufu antag -64.1, CHOP inhibitor 102.5*, XBP1 UPR activ 1.9 and CHOP confirm 102.8*.
Cc1ccc(OCC(=O)NCCNC(=O)c2ccco2)cc1C was read as 697 NFkB inh 6.8, CHOP UPR activ -0.4, Jurkat NFkB inh -3.5, Gli-Sufu antag -14.0 and XBP1 UPR activ 3.0.
O=P(CCCCCCCCCP(=O)(c1ccccc1)c1ccccc1)(c1ccccc1)c1ccccc1 was read as 697 NFkB inh -9.1, CHOP UPR activ 9.6, Jurkat NFkB inh -7.9, Gli-Sufu antag 16.9, CHOP inhibitor 99.5*, XBP1 UPR activ 1.6 and CHOP confirm 49.7.
For CCCc1nn(-c2ccccc2)c2c1C(c1cccs1)C(C#N)=C(N)O2 (configuration not stated) the results were 697 NFkB inh -36.6, CHOP UPR activ -1.3, Jurkat NFkB inh -28.1, Gli-Sufu antag -10.6, CHOP inhibitor 107.7*, XBP1 UPR activ -4.3 and CHOP confirm -37.8.
For COc1ccc(/C=N/NC(=O)c2cccc(NC(C)=O)c2)c(OC)c1 the results were 697 NFkB inh 11.1, CHOP UPR activ -1.1, Jurkat NFkB inh -9.8, Gli-Sufu antag 2.0, CHOP inhibitor -0.1 and XBP1 UPR activ -0.8.
`CCCc1c(C)c2cc(C)ccc2[nH]c1=O` gave 697 NFkB inh 24.6, CHOP UPR activ -2.7, Jurkat NFkB inh -7.0, Gli-Sufu antag -8.9, CHOP inhibitor 8.4 and XBP1 UPR activ -2.5.
